Bioassay records (PubChem BioAssay)
proCasp7 act: activates human procaspase-7, counter-screen for procaspase-3 activators; P55210; recombinant procaspase-7, Ac-DEVD-pNA absorbance 405 nm; D23A/D198A/D206A triple mutant, cannot self-cleave; scale: DMSO 0, 5 µM enzyme 100; activation, % at 8.5 µM; 0.093% of 330,000 active;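 active means percent activation above the screen-wide mean plus 3 SD, cut at about 25% in these data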
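Material: Procaspase-7 triple mutant (PC-7 D3A) | Quantity: 2 µM procaspase-7 mutant as dispensed | Reagent: DEVD-pNA substrate | Times: 1 h preincubation, 2 h reaction | Technique: 405 nm absorbance of p-nitroaniline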
procasp3 activ: activates human procaspase-3; activation, % at 8.5 µM; 0.11% of 330,000 active; recombinant procaspase-3 D3A, Ac-DEVD-pNA absorbance 405 nm;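 active means activation above the mean of all tested compounds plus 3 SD, cut at about 21% in these data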
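Test system: Procaspase-3 D3A mutant, all three cleavage aspartates alanine | Dosing: Single dose, 8.5 µM nominal compound, 0.8% DMSO | Schedule: 1 h preincubation, 2 h reaction | Technique: 405 nm absorbance of p-nitroaniline, reads at 0 and 120 min | Repeats: One well per compound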
HGIII-sPLA2 inh: Inhibits HGIII-sPLA2 liposome hydrolysis, primary screen; 0.56% of 370,000 active; inhibition, % at 12.2 µM; AID 743126; QFRET BODIPY PC-A2 liposome hydrolysis, fluorescence; Q9NZ20;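 active means inhibition above mean plus 3 SD of compounds lying within the high and low control bounds, cut at about 19% in these data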
PLCb3 inh: inhibitors of human phospholipase C beta3 | Q01970 | Purified PLC-beta3, fluorogenic substrate, fluorescence | inhibition, % at 12.2 µM | 0.18% of 370,000 active; in the data active means inhibition above about 11%
Target sequence (Q01970 whole entry, looked up): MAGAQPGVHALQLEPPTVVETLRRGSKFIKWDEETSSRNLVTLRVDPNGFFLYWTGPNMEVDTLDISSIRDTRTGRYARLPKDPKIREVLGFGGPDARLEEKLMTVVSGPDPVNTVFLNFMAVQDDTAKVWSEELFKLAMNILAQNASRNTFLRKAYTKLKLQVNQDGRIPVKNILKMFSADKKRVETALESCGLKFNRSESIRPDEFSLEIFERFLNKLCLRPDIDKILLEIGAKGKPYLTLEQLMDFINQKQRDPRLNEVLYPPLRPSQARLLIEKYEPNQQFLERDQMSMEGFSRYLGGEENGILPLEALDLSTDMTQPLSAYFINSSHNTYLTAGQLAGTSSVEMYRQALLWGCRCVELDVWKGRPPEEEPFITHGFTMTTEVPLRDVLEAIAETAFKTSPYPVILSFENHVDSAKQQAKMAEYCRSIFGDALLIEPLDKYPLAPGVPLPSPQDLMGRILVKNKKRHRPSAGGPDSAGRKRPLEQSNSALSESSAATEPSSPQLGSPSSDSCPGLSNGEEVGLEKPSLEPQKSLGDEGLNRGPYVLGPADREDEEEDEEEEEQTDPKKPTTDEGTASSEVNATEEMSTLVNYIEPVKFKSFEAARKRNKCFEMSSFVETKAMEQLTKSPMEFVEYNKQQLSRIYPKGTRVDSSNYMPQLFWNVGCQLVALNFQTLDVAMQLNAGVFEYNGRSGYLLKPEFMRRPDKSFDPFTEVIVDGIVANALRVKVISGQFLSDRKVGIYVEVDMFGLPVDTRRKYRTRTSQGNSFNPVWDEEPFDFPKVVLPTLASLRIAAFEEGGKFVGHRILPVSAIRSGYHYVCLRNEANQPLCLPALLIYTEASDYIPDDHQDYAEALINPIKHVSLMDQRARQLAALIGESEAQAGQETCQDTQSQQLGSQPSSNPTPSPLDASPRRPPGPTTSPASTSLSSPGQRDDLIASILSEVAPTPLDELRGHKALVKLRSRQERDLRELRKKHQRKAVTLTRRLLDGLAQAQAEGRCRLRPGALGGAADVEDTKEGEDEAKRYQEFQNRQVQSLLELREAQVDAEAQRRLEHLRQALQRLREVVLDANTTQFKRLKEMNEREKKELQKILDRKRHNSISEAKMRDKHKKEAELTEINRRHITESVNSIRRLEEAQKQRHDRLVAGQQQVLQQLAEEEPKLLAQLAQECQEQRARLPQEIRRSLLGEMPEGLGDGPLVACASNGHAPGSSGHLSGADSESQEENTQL
PLC-gamma1 inh: PLC-gamma1 (human) inhibition, primary screen; P19174; purified PLC-gamma1, fluorogenic substrate, fluorescence; inhibition, % at 12.2 µM; 0.84% of 370,000 active
PLCgamma1 ctr: counter-screen for PLC-beta3 inhibitors: inhibitors of human PLC-gamma1; 3.1% of 3,300 active; purified PLC-gamma1, fluorogenic substrate, fluorescence; inhibition, % at 12.3 µM; shares compounds with PLC-gamma1 inh
PLCb3 confirm: confirmation of human PLC-beta3 inhibitors | inhibition, % at 12.3 µM | purified PLC-beta3, fluorogenic substrate fluorescence | shares compounds with PLC-gamma1 inh | 1% of 3,300 active | AID 743261; in the data active means inhibition above about 11%
hGIII sPLA2 conf: human GIII-sPLA2 inhibition, confirmation | recombinant hGIII-sPLA2, BODIPY PC-A2 QFRET fluorescence | inhibition, % at 12.2 µM | AID 743280 | 34% of 2,000 active | shares compounds with HGIII-sPLA2 inh;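 active means mean inhibition across triplicates above the hit cutoff set in the earlier primary screen, cut at about 19% in these data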
535nm interf: counter-screen for HGIII-sPLA2 inhibitors: 535nm fluorescence interference; shares compounds with HGIII-sPLA2 inh; BODIPY FL product fluorescence interference, QFRET; inhibition, % at 12.2 µM; 8.5% of 2,000 active;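 active means average inhibition above the solvent-only control mean plus 3 SD, cut at about 6% in these data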
535nm interf DR: interferes with 535nm fluorescence in dose response counter-screen | shares compounds with HGIII-sPLA2 inh | BODIPY FL product fluorescence interference, cell-free | IC50, µM | 240 tested, under 10 active;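 active means IC50 at or below 10 µM; inactive means IC50 above 10 µM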
Each line names hits and unclear results; the compound was inactive in the other large screens (follow-up assays come after a bar, where shown). In the library only some 1.6% were active in any assay of this set; here they are far more common. Unless noted, no stated cut-off is given here; in the data, active means inhibition above about 9.5%; inactive means the rest.

CCOC(=O)CSc1nc2c(sc3ccccc32)c(=O)n1CCCN1CCOCC1	none
NC(=O)C1CCN(C(=O)CCSCc2ccc(Cl)c(Cl)c2)CC1	none
Nc1cc(N)c2c(c1)C(=O)c1ccccc1-2	HGIII-sPLA2 inh 20, PLC-gamma1 inh 9.8 (no result: proCasp7 act, procasp3 activ) | PLCgamma1 ctr inactive | PLCb3 confirm inactive | hGIII sPLA2 conf 38 | 535nm interf inactive | 535nm interf DR inactive
Cc1ccc(Cn2cccc2C2=NC(C)CO2)cc1 (stereo unspecified)	HGIII-sPLA2 inh 21, PLC-gamma1 inh 11 | PLCgamma1 ctr inactive | PLCb3 confirm inactive | hGIII sPLA2 conf inactive | 535nm interf inactive
N#CCC[C@@H]1CC[C@]2(CCCN(Cc3ccc(Br)cc3)C2)O1	HGIII-sPLA2 inh 22, PLC-gamma1 inh 9.5 (no result: proCasp7 act, procasp3 activ) | PLCgamma1 ctr inactive | PLCb3 confirm inactive | hGIII sPLA2 conf inactive | 535nm interf inactive
CN(C)C(=O)OCC1COc2ccccc2O1 (stereo unspecified)	HGIII-sPLA2 inh 21, PLC-gamma1 inh 9.9 | PLCgamma1 ctr inactive | PLCb3 confirm inactive | hGIII sPLA2 conf inactive | 535nm interf inactive
CCC(=O)Nc1ccc(N2CCN(Cc3ccccc3)CC2)cc1	none
Cc1ccc(OCC(=O)Nc2cc(S(=O)(=O)N3CCCCC3)ccc2C)c([N+](=O)[O-])n1	HGIII-sPLA2 inh 21, PLC-gamma1 inh 10 | PLCgamma1 ctr inactive | PLCb3 confirm inactive | hGIII sPLA2 conf inactive | 535nm interf inactive
COc1ccc(CCNC(=O)COC(=O)C2=NNC(=O)CC2)cc1	none (no result: proCasp7 act, procasp3 activ)
O=C(CSc1nc2[nH]ncc2c(=O)[nH]1)NCc1ccc(F)cc1	HGIII-sPLA2 inh 96, PLC-gamma1 inh 12 | PLCgamma1 ctr inactive | PLCb3 confirm inactive | hGIII sPLA2 conf inactive | 535nm interf inactive
COc1ccccc1/C=N\NC(=O)c1ccc(COc2ccc(C)c(C)c2)o1	none
COc1ccc(C(=O)NCC(=O)OC2CCCCC2=O)cc1 (stereo unspecified)	PLCb3 inh 13.6 | PLCgamma1 ctr inactive | PLCb3 confirm inactive
CC(C)(C)NC(=O)c1cccc2c1OC(C)(C)C2	HGIII-sPLA2 inh 24, PLC-gamma1 inh 16 | PLCgamma1 ctr inactive | PLCb3 confirm inactive | hGIII sPLA2 conf inactive | 535nm interf inactive
NC(N)=N/N=C(\N=Nc1ccccc1)c1ccc(Cl)cc1	HGIII-sPLA2 inh 27, PLC-gamma1 inh 10 (no result: proCasp7 act, procasp3 activ) | PLCgamma1 ctr inactive | PLCb3 confirm inactive | hGIII sPLA2 conf 34 | 535nm interf inactive | 535nm interf DR inactive
Cc1ccc(/C=N\NC(=O)Cn2c(C)nc3ccccc32)o1	PLC-gamma1 inh 9.8 | PLCgamma1 ctr inactive | PLCb3 confirm inactive
O=C(c1ccc(NC2=NC3CS(=O)(=O)CC3S2)cc1)N1CCN(c2ccccc2F)CC1 (stereo unspecified)	none
O=C(NCCN1CCOCC1)c1ccc(=O)n(Cc2ccc(Cl)cc2)c1	none
Cc1ccc(C(C(=O)NC2CCCCC2)N(Cc2ccco2)C(=O)C2COc3ccccc3O2)o1 (stereo unspecified)	PLC-gamma1 inh 9.6 | PLCgamma1 ctr inactive | PLCb3 confirm inactive
Cc1ccc2cc(CCNC(=O)c3cccc([N+](=O)[O-])c3)c(=O)[nH]c2c1C	HGIII-sPLA2 inh 22, PLC-gamma1 inh 10 | PLCgamma1 ctr inactive | PLCb3 confirm inactive | hGIII sPLA2 conf inactive | 535nm interf inactive
CCOc1ccccc1NC(=S)NC1CC2CCC1C2 (stereo unspecified)	none (no result: HGIII-sPLA2 inh, PLCb3 inh, PLC-gamma1 inh)
Cc1ccc2c(c1)NC(=O)C(CC(=O)NCCCN1CCN(c3cc(Cl)ccc3C)CC1)O2 (stereo unspecified)	PLC-gamma1 inh 9.5 | PLCgamma1 ctr inactive | PLCb3 confirm inactive
C[C@@H]1CN([C@H](C)CO)C(=O)CCCn2cc(nn2)CO[C@H]1CN(C)C(=O)c1ccncc1	none (no result: proCasp7 act, procasp3 activ)
CCCc1ccc(C(O)c2ncc(-c3cccc(C)c3)[nH]2)cc1 (stereo unspecified)	none (no result: proCasp7 act, procasp3 activ)
CCO[C@H]1OC(C(=O)Nc2ccccc2)=C[C@@H](c2ccc(C(F)(F)F)cc2)[C@@H]1CCCO	PLC-gamma1 inh 10 | PLCgamma1 ctr inactive | PLCb3 confirm inactive
Cc1ccc(C(=O)Nc2ccc(N3CCN(C(=O)c4cccs4)CC3)cc2)c(Cl)c1	none
CC(C)(C)c1ccc(CNc2nc(-c3ccccn3)nnc2-c2ccccc2)cc1	HGIII-sPLA2 inh 40, PLC-gamma1 inh 18 (no result: proCasp7 act, procasp3 activ) | PLCgamma1 ctr 14 | PLCb3 confirm 15 | hGIII sPLA2 conf inactive | 535nm interf inactive
CC(C)(C)NC(=O)NC(=O)COC(=O)c1c(F)cccc1Cl	none
O=C(COC(=O)/C=C/c1ccc(Cl)cc1)NC1CCCCCC1	none
COc1ccc(NS(=O)(=O)c2cccc(C(=O)NNC(=O)CNC(=O)c3ccccc3)c2)cc1	none
C[C@@H]1CN([C@H](C)CO)C(=O)CCCn2nncc2CO[C@H]1CN(C)C(=O)Nc1cccc(Oc2ccccn2)c1	HGIII-sPLA2 inh 20, PLC-gamma1 inh 9.7 (no result: proCasp7 act, procasp3 activ) | PLCgamma1 ctr inactive | PLCb3 confirm inactive | hGIII sPLA2 conf inactive | 535nm interf inactive
Cc1ccc(S(=O)(=O)N2C3CCCCC3O[C@H]2CC(=O)c2ccccc2)cc1 (stereo partly specified)	none (no result: proCasp7 act, procasp3 activ)
C#CCOCCOCCOCCNc1nc(N2CCN(C(=O)[C@H](CCCCN)n3cc([C@@H](N)C(C)CC)nn3)CC2)nc(N2CCN(C(=O)[C@H](CCCCN)n3cc([C@@H](N)C(C)CC)nn3)CC2)n1 (stereo partly specified)	HGIII-sPLA2 inh 20, PLC-gamma1 inh 10 (no result: proCasp7 act, procasp3 activ) | PLCgamma1 ctr inactive | PLCb3 confirm inactive | hGIII sPLA2 conf inactive | 535nm interf inactive
CC(C)NC(=O)c1csc([C@@H]2O[C@H](CO)[C@H](O)[C@H](O)[C@H]2O)n1	none (no result: proCasp7 act, procasp3 activ)
Nc1cccc(C(=O)c2ccccc2C(=O)O)c1	none (no result: proCasp7 act, procasp3 activ)
